Laboratory results published in ChEMBL document CHEMBL1782040, “Exceptionally fast uptake and metabolism of cyanidin 3-glucoside by rat kidneys and liver” (J Nat Prod, 2011).

Key:
[1] = test system: Liver; assay: Drug uptake in Wistar rat liver assessed by assuming liver mass was 7 grams at 0.67 umol, iv after 0.25 mins by mass spectrometry analysis; type: ADME, organism-based; conditions: in vivo, 15 s
In short: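 Fasting, anaesthetized rats received cyanidin 3-glucoside in saline into the iliac vein (0.67 μmol) and were killed at 15 s, 1, 5 or 15 min. Liver homogenates were methanol-extracted, cleaned up by SPE and quantified by LC-MS/MS.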

[2] = Drug excretion in Wistar rat urine at 0.67 umol, iv after 15 mins by mass spectrometry analysis; type: ADME, organism-based; conditions: read-out: Activity
In short: (§1)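 Cyanidin 3-glucoside in saline was injected into the iliac vein of fasting, anaesthetized rats (0.67 μmol; 76 μM in plasma). Urine and bile were collected to 15 min, and their volumes were measured. Anthocyanin levels were measured by LC-MS and corrected for recovery from spiked standards. Amounts are given per collected volume (n = 9 urine, n = 4 bile).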

[3] = test system: Kidney; assay: Drug uptake in Wistar rat kidney assessed by assuming kidney mass was 2.4 gram at 0.67 umol, iv after 1 min by mass spectrometry analysis; type: ADME, organism-based; conditions: in vivo
In short: (§2)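 Cyanidin 3-glucoside in saline was given as one iliac-vein injection (0.67 μmol) to fasting, anaesthetized rats, which were killed at 15 s, 1, 5 or 15 min. Kidneys were homogenized, extracted in methanol, cleaned up by SPE and analysed by LC-MS/MS.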

[4] = test system: Plasma; assay: Metabolic stability in Wistar rat assessed as parent compound level in plasma at 0.67 umol, iv after 15 mins by mass spectrometry analysis; type: ADME, organism-based; conditions: in vivo, 0.25 h
In short: (§3)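 Fasted, anaesthetized rats received the anthocyanin in saline as a 0.67 μmol iliac-vein bolus (76 μM in plasma). They were sacrificed at 15 s, 1, 5 or 15 min, and plasma, kidneys, liver, urine and bile were collected. Anthocyanins were methanol-extracted, SPE-cleaned and quantified by MS (tandem MS for trace metabolites), then corrected for recovery measured on spiked blood, homogenates and urine. Amounts assume 8.8 mL plasma, 2.4 g kidney and 7.0 g liver, with urine and bile volumes measured.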

[5] = test system: Kidney; assay: Metabolic stability in Wistar rat assessed as parent compound level in kidney at 0.67 umol, iv after 15 mins by mass spectrometry analysis; type: ADME, organism-based; conditions: in vivo, 0.25 h; in short: as §3
[6] = Drug uptake in Wistar rat liver at 0.67 umol, iv after 5 mins by mass spectrometry analysis; type: ADME, organism-based; conditions: read-out: Drug uptake; in short: as §3
[7] = test system: Nucleic Acid; assay: Ratio of drug uptake in kidney to liver in Wistar rat assessed as level at 0.67 umol, iv by mass spectrometry analysis; conditions: in vivo
[8] = test system: Kidney; assay: Drug uptake in Wistar rat kidney assessed by assuming kidney mass was 2.4 gram at 0.67 umol, iv after 0.25 mins by mass spectrometry analysis; type: ADME, organism-based; conditions: in vivo, 15 s; in short: as §2
[9] = Drug excretion in Wistar rat bile at 0.67 umol, iv after 15 mins by mass spectrometry analysis; type: ADME, organism-based; conditions: read-out: Activity; in short: as §1
[10] = Drug uptake in Wistar rat urine assessed by assuming plasma volume was 8.8 mL at 0.67 umol, iv after 15 mins by mass spectrometry analysis; type: ADME, organism-based; conditions: in vivo, 0.25 h; in short: as §3
[11] = Drug uptake in Wistar rat plasma at 0.67 umol, iv after 15 mins by mass spectrometry analysis; type: ADME, organism-based; in short: as §3
[12] = test system: Kidney; assay: Metabolic stability in Wistar rat assessed as parent compound level in kidney at 0.67 umol, iv after 1 min by mass spectrometry analysis; type: ADME, organism-based; conditions: in vivo; in short: as §3
[13] = Drug uptake in Wistar rat plasma at 0.67 umol, iv after 5 mins by mass spectrometry analysis; type: ADME, organism-based; in short: as §3
[14] = test system: Plasma; assay: Metabolic stability in Wistar rat assessed as parent compound level in plasma at 0.67 umol, iv after 0.25 mins by mass spectrometry analysis; type: ADME, organism-based; conditions: in vivo, 15 s; in short: as §3
[15] = Drug uptake in Wistar rat bile at 0.67 umol, iv after 15 mins by mass spectrometry analysis; type: ADME, organism-based; conditions: read-out: Drug uptake; in short: as §1
[16] = test system: Kidney; assay: Drug uptake in Wistar rat kidney assessed by assuming kidney mass was 2.4 gram at 0.67 umol, iv after 5 mins by mass spectrometry analysis; type: ADME, organism-based; conditions: in vivo; in short: as §2
[17] = Drug uptake in Wistar rat liver at 0.67 umol, iv after 15 mins by mass spectrometry analysis; type: ADME, organism-based; conditions: read-out: Drug uptake; in short: as §3
[18] = test system: Kidney; assay: Metabolic stability in Wistar rat assessed as parent compound level in kidney at 0.67 umol, iv after 5 mins by mass spectrometry analysis; type: ADME, organism-based; conditions: in vivo; in short: as §3
[19] = Metabolic stability in Wistar rat assessed as parent compound level in bile at 0.67 umol, iv after 15 mins by mass spectrometry analysis; type: ADME, organism-based; conditions: in vivo, 0.25 h; in short: as §3
[20] = Drug uptake in Wistar rat kidney at 0.67 umol, iv after 1 min by mass spectrometry analysis; type: ADME, organism-based; conditions: read-out: Drug uptake; in short: as §2
[21] = Drug uptake in Wistar rat plasma at 0.67 umol, iv after 1 min by mass spectrometry analysis; type: ADME, organism-based; in short: as §3
[22] = test system: Liver; assay: Metabolic stability in Wistar rat assessed as parent compound level in liver at 0.67 umol, iv after 0.25 mins by mass spectrometry analysis; type: ADME, organism-based; conditions: in vivo, 15 s; in short: as §3
[23] = Metabolic stability in Wistar rat assessed as parent compound level in urine at 0.67 umol, iv after 15 mins by mass spectrometry analysis; type: ADME, organism-based; conditions: in vivo, 0.25 h; in short: as §3
[24] = Drug uptake in Wistar rat urine at 0.67 umol, iv after 15 mins by mass spectrometry analysis; type: ADME, organism-based; conditions: read-out: Drug uptake; in short: as §3
[25] = Drug uptake in Wistar rat kidney at 0.67 umol, iv after 0.25 mins by mass spectrometry analysis; type: ADME, organism-based; conditions: read-out: Drug uptake; in short: as §2
[26] = test system: Liver; assay: Metabolic stability in Wistar rat assessed as parent compound level in liver at 0.67 umol, iv after 15 mins by mass spectrometry analysis; type: ADME, organism-based; conditions: in vivo, 0.25 h; in short: as §3
[27] = test system: Kidney; assay: Drug uptake in Wistar rat kidney assessed by assuming kidney mass was 2.4 gram at 0.67 umol, iv after 15 mins by mass spectrometry analysis; type: ADME, organism-based; conditions: in vivo, 0.25 h; in short: as §2
[28] = test system: Nucleic Acid; assay: Ratio of drug uptake in bile to liver in Wistar rat at 0.67 umol, iv after 15 mins by mass spectrometry analysis; type: ADME, organism-based; conditions: in vivo, 0.25 h
[29] = Drug uptake in Wistar rat bile assessed by assuming plasma volume was 8.8 mL at 0.67 umol, iv after 15 mins by mass spectrometry analysis; type: ADME, organism-based; conditions: in vivo, 0.25 h
[30] = test system: Liver; assay: Metabolic stability in Wistar rat assessed as parent compound level in liver at 0.67 umol, iv after 1 min by mass spectrometry analysis; type: ADME, organism-based; conditions: in vivo; in short: as §3
[31] = test system: Nucleic Acid; assay: Ratio of drug uptake in kidney to liver in Wistar rat assessed as cyanidin 3-glucoside level at 0.67 umol, iv after 15 mins by mass spectrometry analysis; conditions: in vivo, 0.25 h
[32] = Elimination rate constant in Wistar rat plasma at 0.67 umol, iv; type: ADME, cell-free
In short: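 Rats received a 0.67 μmol iliac-vein bolus in saline under anaesthesia. Plasma amounts (nmol) at 15 s, 1, 5 and 15 min were obtained by recovery-corrected MS and fitted to y = y0 + a·e^(−kt). k is the first-order elimination constant, y0 the steady-state amount, and a the extrapolated t0 amount minus y0.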

[33] = test system: Liver; assay: Drug uptake in Wistar rat liver assessed by assuming liver mass was 7 grams at 0.67 umol, iv after 1 min by mass spectrometry analysis; type: ADME, organism-based; conditions: in vivo; in short: as §3
[34] = test system: Liver; assay: Drug uptake in Wistar rat liver assessed by assuming liver mass was 7 grams at 0.67 umol, iv after 15 mins by mass spectrometry analysis; type: ADME, organism-based; conditions: in vivo, 0.25 h; in short: as §3
[35] = test system: Kidney; assay: Metabolic stability in Wistar rat assessed as parent compound level in kidney at 0.67 umol, iv after 0.25 mins by mass spectrometry analysis; type: ADME, organism-based; conditions: in vivo, 15 s; in short: as §3
[36] = test system: Nucleic Acid; assay: Ratio of drug uptake in urine to kidney in Wistar rat at 0.67 umol, iv after 15 mins by mass spectrometry analysis; type: ADME, organism-based; conditions: in vivo, 0.25 h
In short: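 Fasting anaesthetized rats got 0.67 μmol anthocyanin in saline into the iliac vein (about 76 μM in plasma) and were killed at 15 min. Urine (volume measured) and kidneys (2.4 g assumed) were extracted in methanol and cleaned by SPE. Analytes were quantified by LC-tandem MS, corrected for recovery from spiked matrices, n = 9 rats.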

[37] = Drug uptake in Wistar rat liver at 0.67 umol, iv after 1 min by mass spectrometry analysis; type: ADME, organism-based; conditions: read-out: Drug uptake; in short: as §3
[38] = Drug uptake in Wistar rat plasma at 0.67 umol, iv after 0.25 mins by mass spectrometry analysis; type: ADME, organism-based; in short: as §3
[39] = Drug uptake in Wistar rat kidney at 0.67 umol, iv after 5 mins by mass spectrometry analysis; type: ADME, organism-based; conditions: read-out: Drug uptake; in short: as §2
[40] = test system: Plasma; assay: Metabolic stability in Wistar rat assessed as parent compound level in plasma at 0.67 umol, iv after 5 mins by mass spectrometry analysis; type: ADME, organism-based; conditions: in vivo; in short: as §3
[41] = test system: Plasma; assay: Metabolic stability in Wistar rat assessed as parent compound level in plasma at 0.67 umol, iv after 1 min by mass spectrometry analysis; type: ADME, organism-based; conditions: in vivo; in short: as §3
[42] = test system: Liver; assay: Metabolic stability in Wistar rat assessed as parent compound level in liver at 0.67 umol, iv after 5 mins by mass spectrometry analysis; type: ADME, organism-based; conditions: in vivo; in short: as §3
[43] = Drug uptake in Wistar rat kidney at 0.67 umol, iv after 15 mins by mass spectrometry analysis; type: ADME, organism-based; conditions: read-out: Drug uptake; in short: as §2
[44] = test system: Liver; assay: Drug uptake in Wistar rat liver assessed by assuming liver mass was 7 grams at 0.67 umol, iv after 5 mins by mass spectrometry analysis; type: ADME, organism-based; conditions: in vivo; in short: as §3
[45] = Drug uptake in Wistar rat liver at 0.67 umol, iv after 0.25 mins by mass spectrometry analysis; type: ADME, organism-based; conditions: read-out: Drug uptake; in short: as §3

Drug uptake [1]: 2.5 nmol
dose excreted at 0.25 h [2]: 6.2%
Drug uptake [3]: 29.8 nmol
Stability [4]: 19.7 nmol
Stability [5]: 62.7 nmol
concentration at 5 min [6]: 0.02 µM
Ratio [7]: 12
Drug uptake [8]: 27.1 nmol
dose excreted at 0.25 h [9]: < 0.1%
Drug uptake [10]: 41.3 nmol
concentration at 0.25 h [11]: 1.6 µM
Stability [12]: 130.8 nmol
concentration at 5 min [13]: 1.6 µM
Stability [14]: 171.2 nmol
concentration at 0.25 h [15]: 2.3 µM
Drug uptake [16]: 10.7 nmol
concentration at 0.25 h [17]: 0.1 µM
Stability [18]: 52 nmol
Stability [19]: 58.9 nmol
concentration at 1 min [20]: 12.4 µM
concentration at 1 min [21]: 5.7 µM
Stability [22]: 43.6 nmol
Stability [23]: 141 nmol
concentration at 0.25 h [24]: 317 µM
concentration at 15 s [25]: 11.3 µM
Stability [26]: 32.3 nmol
Drug uptake [27]: 10.6 nmol
Ratio [28]: 34.2
Drug uptake [29]: 0.4 nmol
Stability [30]: 84.4 nmol
Ratio [31]: 37
k el [32]: 0.0317 s⁻¹
Drug uptake [33]: 2.5 nmol
Drug uptake [34]: 0.4 nmol
Stability [35]: 73.1 nmol
Ratio [36]: 71.9
concentration at 1 min [37]: 0.4 µM
concentration at 15 s [38]: 18.2 µM
concentration at 5 min [39]: 4.5 µM
Stability [40]: 17.2 nmol
Stability [41]: 55.8 nmol
Stability [42]: 34.6 nmol
concentration at 0.25 h [43]: 4.4 µM
Drug uptake [44]: 0.1 nmol
concentration at 15 s [45]: 0.4 µM
SMILES: OC[C@H]1O[C@@H](Oc2cc3c(O)cc(O)cc3[o+]c2-c2ccc(O)c(O)c2)[C@H](O)[C@@H](O)[C@@H]1O [KUROMANIN]
